In ChEMBL document CHEMBL1125563, “Selective, centrally acting serotonin 5-HT2 antagonists. 1. 2- and 6-substituted 1-phenyl-3-(4-piperidinyl)-1H-indoles” (J Med Chem, 1992):

Legend:
Rattus norvegicus [1] = test: Compound was evaluated for the inhibition of quipazine-induced head twitches after 24 hr (administered subcutaneously); 0.014-0.48; details: sc
[2] = target: Serotonin 2 (5-HT2) receptor (Rattus norvegicus, UniProt P30994+P08909+P14842); test: Displacement of [3H]ketanserin from 5-hydroxytryptamine 2 receptor from rat cortical membranes.; format: cell membranes, Membrane
Procedure, shortened: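 [3H]ketanserin displacement from rat cortical membranes (5-HT2). Five concentrations across three decades in triplicate, two full curves; IC50 estimated on a log-concentration scale, given as logarithmic mean of at least two determinations.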

Rattus norvegicus [3] = test: Compound was evaluated for the inhibition of pergolide-induced reactions after 2 hr (administered subcutaneously); 1.8-14.4; format: functional; details: sc
Procedure, shortened: (§1)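 Male Wistar rats with unilateral 6-OHDA lesions; test drug sc 2 h before pergolide (0.05 µmol/kg sc) to induce contralateral circling. Effect of each dose expressed as percent of mean of control sessions 1 week before and 1 week after, per rat; at least four rats per dose; ED50 by log-probit analysis.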

Mus musculus [4] = species: Mus musculus; test: Compound was evaluated for the inhibition of isolation-induced aggression at a threshold of, 90 seconds; 1.3-2.9; format: functional
Procedure, shortened: (§2)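 Isolated male NMRI mice (3 weeks) trained to attack a nonaggressive intruder of the same strain; only mice with attack latency <25 s included. Pretested just before dosing and 2 h after sc test substance; observation maximum 180 s; at least eight mice per dose.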

Mus musculus [5] = species: Mus musculus; test: Compound was evaluated for the inhibition of isolation-induced aggression at a threshold of 180 seconds; 1.1-2.6; format: functional
Procedure, shortened: as §2

[6] = target: T1, Adrenergic receptor alpha-1 (Rattus norvegicus, UniProt P15823+P23944+P43140); test: Displacement of [3H]prazosin from Alpha-1 adrenergic receptor of whole rat brain membranes; format: cell membranes, Membrane
T1 sequence (P15823 whole entry): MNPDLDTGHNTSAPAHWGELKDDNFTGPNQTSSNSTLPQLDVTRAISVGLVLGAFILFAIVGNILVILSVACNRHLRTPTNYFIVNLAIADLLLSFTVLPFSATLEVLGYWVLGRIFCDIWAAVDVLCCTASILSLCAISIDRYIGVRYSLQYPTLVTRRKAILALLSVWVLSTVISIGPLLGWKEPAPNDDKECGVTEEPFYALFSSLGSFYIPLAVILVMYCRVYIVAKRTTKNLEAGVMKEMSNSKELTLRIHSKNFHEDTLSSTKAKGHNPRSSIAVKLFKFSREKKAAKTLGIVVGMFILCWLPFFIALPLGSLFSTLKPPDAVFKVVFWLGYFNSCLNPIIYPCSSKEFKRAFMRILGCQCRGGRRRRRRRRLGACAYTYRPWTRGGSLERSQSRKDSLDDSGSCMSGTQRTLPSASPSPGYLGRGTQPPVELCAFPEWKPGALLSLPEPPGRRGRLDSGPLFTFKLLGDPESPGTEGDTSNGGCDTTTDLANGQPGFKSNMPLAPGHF
T1 sequence (P23944 whole entry): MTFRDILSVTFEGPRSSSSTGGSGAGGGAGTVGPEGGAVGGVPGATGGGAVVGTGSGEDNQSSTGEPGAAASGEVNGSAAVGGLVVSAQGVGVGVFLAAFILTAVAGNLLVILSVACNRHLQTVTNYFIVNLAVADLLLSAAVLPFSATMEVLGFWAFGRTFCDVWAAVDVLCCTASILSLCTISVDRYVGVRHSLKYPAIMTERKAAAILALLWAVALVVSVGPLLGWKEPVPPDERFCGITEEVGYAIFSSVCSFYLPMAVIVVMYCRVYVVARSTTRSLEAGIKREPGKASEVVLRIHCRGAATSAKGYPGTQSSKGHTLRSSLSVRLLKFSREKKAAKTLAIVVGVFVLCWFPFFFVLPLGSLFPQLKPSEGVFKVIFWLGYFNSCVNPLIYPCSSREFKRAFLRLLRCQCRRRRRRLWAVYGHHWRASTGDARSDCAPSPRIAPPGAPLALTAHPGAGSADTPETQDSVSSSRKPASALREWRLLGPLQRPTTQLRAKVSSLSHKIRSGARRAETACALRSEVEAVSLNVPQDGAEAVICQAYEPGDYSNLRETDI
T1 sequence (P43140 whole entry): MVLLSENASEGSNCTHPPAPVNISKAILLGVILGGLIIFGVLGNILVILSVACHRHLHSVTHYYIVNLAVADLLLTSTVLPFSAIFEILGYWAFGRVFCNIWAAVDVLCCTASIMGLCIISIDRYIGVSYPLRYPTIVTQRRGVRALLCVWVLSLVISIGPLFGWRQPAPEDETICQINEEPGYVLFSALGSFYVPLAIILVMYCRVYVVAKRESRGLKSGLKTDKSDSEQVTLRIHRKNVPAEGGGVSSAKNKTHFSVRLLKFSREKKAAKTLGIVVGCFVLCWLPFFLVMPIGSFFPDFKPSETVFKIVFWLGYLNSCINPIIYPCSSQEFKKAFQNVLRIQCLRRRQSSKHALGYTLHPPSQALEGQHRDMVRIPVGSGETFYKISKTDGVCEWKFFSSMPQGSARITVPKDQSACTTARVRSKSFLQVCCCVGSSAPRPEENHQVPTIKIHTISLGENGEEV
Procedure, shortened: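 α1 adrenoceptor binding measured as displacement of [3H]prazosin from whole rat brain membranes. Five test-drug concentrations spanning three decades in triplicate, two full curves; IC50 from log concentration-effect curves, logarithmic mean of at least two determinations.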

Rattus norvegicus [7] = test: Compound was evaluated for the inhibition of quipazine-induced head twitches after 24 hr (administered perorally); 0.12-0.57; format: functional; details: po
Rattus norvegicus [8] = test: Compound was evaluated for the inhibition of quipazine-induced head twitches after 2 h (administered subcutaneously); 0.011-0.12; format: functional; details: sc
Rattus norvegicus [9] = test: Compound was evaluated for the inhibition of quipazine-induced head twitches after 24 hr (administered perorally); 0.0091-0.16; details: po
Rattus norvegicus [10] = test: Compound was evaluated for the inhibition of pergolide-induced reactions after 2 hr (administered subcutaneously); 12-50; format: functional; details: sc
Procedure, shortened: as §1

Rattus norvegicus [11] = test: Compound was evaluated for the inhibition of quipazine-induced head twitches after 2 hr (administered subcutaneously); 0.012-0.095; format: functional; details: sc
D(2) dopamine receptor = D(2) dopamine receptor (Rattus norvegicus, UniProt P61169); test: Displacement of [3H]-spiperone from Dopamine receptor D2 from rat striatal membranes; format: cell membranes, Membrane
Procedure, shortened: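 [3H]spiperone displacement from rat striatal membranes (D2). Five test-drug concentrations over three decades, in triplicate, two full curves; IC50 from log concentration-effect curves, reported as logarithmic mean of at least two determinations.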

Rattus norvegicus [12] = test: Compound was evaluated for the inhibition of quipazine-induced head twitches after 24 h (administered perorally); 0.031-0.20; format: functional; details: po
Rattus norvegicus [13] = test: Compound was evaluated for the inhibition of pergolide-induced reactions after 2 hr (administered subcutaneously); 9.7-87; details: sc
Rattus norvegicus [14] = test: Compound was evaluated for the inhibition of quipazine-induced head twitches after 2 hr (administered subcutaneously); 0.072-0.45; format: functional; details: sc
Rattus norvegicus [15] = test: Compound was evaluated for the inhibition of pergolide-induced reactions after 2 hr (administered subcutaneously); 9.7-87; format: functional; details: sc
Procedure, shortened: as §1

Mus musculus [16] = species: Mus musculus; test: Compound was evaluated for the inhibition of isolation-induced aggression at a threshold of, 90 seconds; 3.5-18.4; format: functional
Mus musculus [17] = species: Mus musculus; test: Compound was evaluated for the inhibition of isolation-induced aggression at a threshold of 180 seconds; 2.3-12.4; format: functional
Rattus norvegicus [18] = test: Compound was evaluated for the inhibition of quipazine-induced head twitches after 24 hr (administered subcutaneously); 0.35-2.7; format: functional; details: sc
Rattus norvegicus [19] = test: Compound was evaluated for the inhibition of pergolide-induced reactions after 2 hr (administered subcutaneously); format: functional; details: sc
Procedure, shortened: as §1

[20] = target: T2, Alpha-1A adrenergic receptor (Rattus norvegicus, UniProt P43140); test: Compound was tested for the displacement of [3H]prazosin from alpha-1 adrenergic receptor of rat whole brain membranes
T2 sequence (P43140 whole entry): T1 sequence (P43140 whole entry)

Mus musculus [21] = species: Mus musculus; test: Compound was evaluated for the inhibition of isolation-induced aggression at a threshold of, 90 seconds
Mus musculus [22] = species: Mus musculus; test: Compound was evaluated for the inhibition of isolation-induced aggression at a threshold of 180 seconds
Rattus norvegicus [23] = test: Compound was evaluated for the inhibition of quipazine-induced head twitches after 2 hr (administered subcutaneously); 0.056-0.18; format: functional; details: sc

D(2) dopamine receptor, sequence (P61169 whole entry): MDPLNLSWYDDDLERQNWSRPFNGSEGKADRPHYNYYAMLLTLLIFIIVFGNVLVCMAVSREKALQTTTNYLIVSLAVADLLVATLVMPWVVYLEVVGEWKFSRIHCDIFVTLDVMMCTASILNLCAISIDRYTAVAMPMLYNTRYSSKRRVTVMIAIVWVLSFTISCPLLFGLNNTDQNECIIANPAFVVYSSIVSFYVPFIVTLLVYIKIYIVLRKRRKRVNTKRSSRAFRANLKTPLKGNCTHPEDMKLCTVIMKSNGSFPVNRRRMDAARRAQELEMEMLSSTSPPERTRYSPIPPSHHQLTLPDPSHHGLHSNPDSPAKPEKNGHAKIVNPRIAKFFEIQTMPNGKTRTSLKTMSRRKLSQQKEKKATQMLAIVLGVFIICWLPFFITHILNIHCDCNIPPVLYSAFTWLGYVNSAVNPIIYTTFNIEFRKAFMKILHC

For `O=C1NCCN1CCN1CCC(c2cn(-c3ccc(F)cc3)c3ccccc23)CC1`, the ED50 (Rattus norvegicus [1]) was 0.082 µmol/kg, the IC50 [2] was 0.72 nM and the ED50 (Rattus norvegicus [3]) was 5.1 µmol/kg. The ED50 (Mus musculus [4]) was 1.9 µmol/kg, the ED50 (Mus musculus [5]) was 1.7 µmol/kg and the IC50 [6] was 3 nM. The ED50 (Rattus norvegicus [7]) was 0.26 µmol/kg and the ED50 (Rattus norvegicus [8]) was 0.036 µmol/kg.

Compound `O=C1NCCN1CCN1CCC(c2cn(-c3ccc(F)cc3)c3cc(F)ccc23)CC1` has an ED50 (Rattus norvegicus [9]) of 0.038 µmol/kg, an IC50 [2] of 0.73 nM and an ED50 (Rattus norvegicus [10]) of 25 µmol/kg. For the same compound, the ED50 (Rattus norvegicus [11]) was 0.034 µmol/kg, the IC50 [6] was 2.2 nM and the IC50 (D(2) dopamine receptor) was 36 nM.

In the case of `Cc1c(C2CCN(CCN3CCNC3=O)CC2)c2ccccc2n1-c1ccc(F)cc1`, the ED50 (Rattus norvegicus [12]) is reported as 0.078 µmol/kg, the ED50 (Rattus norvegicus [13]) is reported as 29 µmol/kg and the IC50 [2] is reported as 0.59 nM. For the same compound, the ED50 (Rattus norvegicus [14]) was 0.18 µmol/kg, the ED50 (Rattus norvegicus [15]) was 29 µmol/kg and the IC50 [6] was 76 nM.

Compound `c1cc2c(c(N3CCNCC3)c1)OCCO2` [ELTOPRAZINE] has an ED50 (Mus musculus [16]) of 8 µmol/kg and an ED50 (Mus musculus [17]) of 5.4 µmol/kg.

`Cc1nc2sccn2c(=O)c1CCN1CCC(=C(c2ccc(F)cc2)c2ccc(F)cc2)CC1` [RITANSERIN] showed an ED50 (Rattus norvegicus [18]) of 0.98 µmol/kg, an ED50 (Rattus norvegicus [19]) greater than 21 µmol/kg and an IC50 [20] of 47 nM. The ED50 (Mus musculus [21]) was greater than 10 µmol/kg, the ED50 (Mus musculus [22]) was greater than 10 µmol/kg and the ED50 (Rattus norvegicus [23]) was 0.1 µmol/kg.
